Measurements: ChEMBL document CHEMBL4765345, “Design, synthesis, and biological evaluation of dual targeting inhibitors of histone deacetylase 6/8 and bromodomain BRPF1” (Eur J Med Chem, 2020)

Assays:
[1] = biological target: T1, Protein deacetylase HDAC6 (Homo sapiens) (UniProt Q9UBN7); test: Inhibition of recombinant human HDAC6 at 1 uM using Z-(Ac)Lys-AMC as substrate after 90 mins by fluorescence based micro plate assay
T1 sequence (whole entry): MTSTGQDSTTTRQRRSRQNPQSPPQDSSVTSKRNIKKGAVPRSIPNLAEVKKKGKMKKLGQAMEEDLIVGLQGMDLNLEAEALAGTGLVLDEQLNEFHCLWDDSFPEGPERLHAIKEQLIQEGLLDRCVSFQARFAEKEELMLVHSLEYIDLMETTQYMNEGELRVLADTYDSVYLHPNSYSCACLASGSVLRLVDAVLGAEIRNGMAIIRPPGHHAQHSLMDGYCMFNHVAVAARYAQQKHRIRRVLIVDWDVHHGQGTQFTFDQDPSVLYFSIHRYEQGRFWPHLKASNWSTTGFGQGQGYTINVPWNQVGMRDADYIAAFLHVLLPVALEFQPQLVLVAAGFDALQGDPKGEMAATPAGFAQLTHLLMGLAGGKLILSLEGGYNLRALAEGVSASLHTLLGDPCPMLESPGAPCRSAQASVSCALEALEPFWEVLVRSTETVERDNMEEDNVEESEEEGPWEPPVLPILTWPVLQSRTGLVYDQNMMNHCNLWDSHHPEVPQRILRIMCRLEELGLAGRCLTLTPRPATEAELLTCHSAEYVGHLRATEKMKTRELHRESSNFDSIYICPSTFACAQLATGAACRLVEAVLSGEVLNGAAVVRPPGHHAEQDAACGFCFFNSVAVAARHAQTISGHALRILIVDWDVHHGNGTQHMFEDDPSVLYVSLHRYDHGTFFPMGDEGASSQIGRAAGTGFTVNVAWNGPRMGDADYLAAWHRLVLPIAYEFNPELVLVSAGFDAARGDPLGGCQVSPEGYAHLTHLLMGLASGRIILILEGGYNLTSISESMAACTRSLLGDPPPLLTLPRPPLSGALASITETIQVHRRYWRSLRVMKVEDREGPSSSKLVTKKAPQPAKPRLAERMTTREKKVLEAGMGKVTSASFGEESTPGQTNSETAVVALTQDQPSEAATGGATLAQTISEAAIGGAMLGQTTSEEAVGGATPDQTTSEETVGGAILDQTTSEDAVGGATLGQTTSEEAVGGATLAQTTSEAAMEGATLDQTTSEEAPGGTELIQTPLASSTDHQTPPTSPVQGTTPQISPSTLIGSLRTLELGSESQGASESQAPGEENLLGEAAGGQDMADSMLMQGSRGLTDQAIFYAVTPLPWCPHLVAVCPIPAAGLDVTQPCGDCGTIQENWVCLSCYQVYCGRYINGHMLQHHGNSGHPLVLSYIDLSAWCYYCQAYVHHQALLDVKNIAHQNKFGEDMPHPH
Outline: (§1)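 Recombinant human HDAC1 or HDAC6 incubated 90 min at 37 °C with 10.5 μM ZMAL (Z-(Ac)Lys-AMC) and increasing inhibitor concentrations, using a homogeneous fluorescence assay. Fluorescence read at Ex 390/Em 460 nm.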

[2] = test system: THP-1; test: Antiproliferative activity against human THP-1 assessed as reduction in cell growth at 100 uM by CellTiter-non radioactive cell proliferation assay; type: functional
[3] = test system: THP-1; test: Antiproliferative activity against human THP-1 assessed as reduction in cell growth at 4 uM by CellTiter-non radioactive cell proliferation assay; type: functional
[4] = test system: HL-60; test: Antiproliferative activity against human HL60 assessed as reduction in cell growth at 4 uM by CellTiter-non radioactive cell proliferation assay; type: functional
Outline: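 HL60 cells plated at 5000 per well and given inhibitor or DMSO vehicle immediately. Compounds diluted from 200x DMSO stocks; three replicates per concentration. Growth read by CellTiter 96 Aqueous (MTS) assay. GI50 is the concentration cutting metabolically active cells by 50% versus DMSO control, taken from absorbance against log concentration.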

[5] = biological target: T2, Histone deacetylase 8 (Homo sapiens, UniProt Q9BY41); test: Inhibition of human recombinant HDAC8 using H2N-Arg-His-Lys(Ac)-Lys(Ac)-AMC as substrate after 90 mins by fluorescence based micro plate assay
T2 sequence (Q9BY41 whole entry): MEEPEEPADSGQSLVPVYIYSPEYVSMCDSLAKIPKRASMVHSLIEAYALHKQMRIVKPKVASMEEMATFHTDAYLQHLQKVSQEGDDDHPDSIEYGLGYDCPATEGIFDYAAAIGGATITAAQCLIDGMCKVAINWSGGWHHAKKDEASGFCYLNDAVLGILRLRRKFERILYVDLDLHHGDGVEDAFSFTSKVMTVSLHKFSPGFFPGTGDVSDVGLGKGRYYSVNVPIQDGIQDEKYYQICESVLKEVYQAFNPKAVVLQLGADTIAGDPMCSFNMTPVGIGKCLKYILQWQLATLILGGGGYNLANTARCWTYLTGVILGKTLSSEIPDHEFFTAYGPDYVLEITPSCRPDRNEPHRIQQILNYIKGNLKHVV

[6] = test system: HEK293; test: Cytotoxicity against human HEK293 assessed as reduction in cell viability incubated for 24 hrs by AlamarBlue assay; type: cell-based; settings: hek293, 24 h
Outline: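 HEK293 cells were grown at 37 °C under 5% CO2 in DMEM with 10% FCS and 5 mM glutamine and seeded at 1.5 x 10³ cells per well. Compound at 50 μM was added at once. After 24 h AlamarBlue was added for another 21 h, and fluorescence was read at Ex 560/Em 590 nm. Triplicates over three independent experiments.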

[7] = biological target: T3, Histone deacetylase 1 (Homo sapiens, UniProt Q13547); test: Inhibition of recombinant human HDAC1 at 1 uM using Z-(Ac)Lys-AMC as substrate after 90 mins by fluorescence based micro plate assay; outline: as §1
T3 sequence (Q13547 whole entry): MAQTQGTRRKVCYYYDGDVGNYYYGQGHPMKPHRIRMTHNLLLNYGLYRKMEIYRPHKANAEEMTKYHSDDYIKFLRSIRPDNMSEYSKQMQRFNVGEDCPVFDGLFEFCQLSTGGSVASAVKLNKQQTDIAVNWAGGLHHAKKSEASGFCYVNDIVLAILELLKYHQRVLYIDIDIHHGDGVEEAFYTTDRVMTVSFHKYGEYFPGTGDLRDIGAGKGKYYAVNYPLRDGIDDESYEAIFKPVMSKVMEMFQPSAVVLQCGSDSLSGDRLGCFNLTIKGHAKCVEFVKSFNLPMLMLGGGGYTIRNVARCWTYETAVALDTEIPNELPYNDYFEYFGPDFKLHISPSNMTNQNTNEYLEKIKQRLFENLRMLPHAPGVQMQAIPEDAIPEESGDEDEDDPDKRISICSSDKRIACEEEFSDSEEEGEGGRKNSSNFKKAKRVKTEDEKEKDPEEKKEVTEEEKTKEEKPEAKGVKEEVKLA

[8] = test system: HL-60; test: Antiproliferative activity against human HL60 assessed as reduction in cell growth at 20 uM by CellTiter-non radioactive cell proliferation assay; type: functional
[9] = biological target: T3, Histone deacetylase 1; test: Inhibition of recombinant human HDAC1 at 10 uM using Z-(Ac)Lys-AMC as substrate after 90 mins by fluorescence based micro plate assay; outline: as §1
[10] = biological target: T1, Protein deacetylase HDAC6 (Homo sapiens); test: Inhibition of recombinant human HDAC6 at 10 uM using Z-(Ac)Lys-AMC as substrate after 90 mins by fluorescence based micro plate assay; outline: as §1

inhibition [1]: 21% | IC50 [5]: 443 nM | inhibition [7]: 6% | inhibition [9]: 38% | inhibition [10]: 64%
SMILES: COc1ccc(C(=O)NO)cc1S(=O)(=O)Nc1ccc2c(c1)cc(C)c(=O)n2C
inhibition at 100 µM [2]: 43% | inhibition at 4 µM [3]: 0% | inhibition at 4 µM [4]: 25% | Activity [6]: Non-Toxic | inhibition at 20 µM [8]: 10%
